Source: ChEMBL document CHEMBL1140473, “Novel potent macrocyclic inhibitors of the hepatitis C virus NS3 protease: use of cyclopentane and cyclopentene P2-motifs” (Bioorg Med Chem, 2007)

Columns and labels:
[1] = Inhibition of HCV 1a recombinant full length NS3/4A protease; set-up: species or system Hepatitis C virus subtype 1a
Outline: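 Preincubated 30 min at room temperature, then started with 2 μM FRET substrate RET S1. Fluorescence (ex 355/em 500 nm) followed 20 min. IC50 by non-linear fit; Ki = IC50/(1+S/Km), assuming competitive inhibition.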

Hepatitis C virus = test: Antiviral activity against HCV 1b replicon in Huh7 cells after 48 hrs; format: functional, organism-based, Hepacivirus hominis; conditions: genotype 1b, Huh-7, 48 h
Outline: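 Huh-7 cells carrying a subgenomic genotype 1b replicon with firefly luciferase, kept under 0.5 mg/ml G418. Cells seeded at 1500 per well, dosed after 24 h with fivefold serial dilutions (DMSO ≤1% final), incubated 48 h, then lysed for luciferase read-out. EC50 is the concentration lowering luciferase signal 50% versus untreated control.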

Cathepsin B = Cathepsin B (Homo sapiens, UniProt P07858); test: Inhibition of human cathepsin B
[2] = Inhibition of human elastase
[3] = Inhibition of human chymotrypsin

Row | Structure (SMILES) | Ki [1] [nM] | EC50 (Hepatitis C virus) [nM] | Ki (Cathepsin B) [nM] | Ki [2] [nM] | Ki [3] [nM]
1 | COc1ccc2c(O[C@H]3C[C@H]4C(=O)NCCCCC=C[C@@H]5C[C@@]5(C(=O)O)NC(=O)[C@@H]4C3)cc(-c3ccccc3)nc2c1 | 260 | > 10000 | – | – | –
2 | COc1ccc2c(O[C@H]3C=C4C(=O)N(N)CCCCC/C=C\[C@@H]5C[C@@]5(C(=O)O)NC(=O)[C@@H]4C3)cc(-c3ccccc3)nc2c1 | 110 | 4500 | – | – | –
3 | COc1ccc2c(O[C@@H]3C[C@H]4C(=O)N[C@]5(C(=O)NS(=O)(=O)C6CC6)C[C@H]5C=CCCCCN(N)C(=O)[C@@H]4C3)cc(-c3ccccc3)nc2c1 | 0.19 | 33 | – | – | –
4 | COc1ccc2c(O[C@H]3C[C@H]4C(=O)NCCCCC=C[C@@H]5C[C@@]5(C(=O)NS(=O)(=O)C5CC5)NC(=O)[C@@H]4C3)cc(-c3ccccc3)nc2c1 | 2.2 | 4400 | – | – | –
5 | COc1ccc2c(O[C@@H]3C[C@H]4C(=O)N[C@]5(C(=O)O)C[C@H]5/C=C\CCCCCN(NC(=O)OC(C)(C)C)C(=O)[C@@H]4C3)cc(-c3ccccc3)nc2c1 | 710 | > 10000 | – | – | –
6 | COc1ccc2c(O[C@@H]3C[C@H]4C(=O)N[C@]5(C(=O)O)C[C@H]5/C=C\CCCN(NC(=O)OC(C)(C)C)C(=O)[C@@H]4C3)cc(-c3ccccc3)nc2c1 | 130 | > 10000 | – | – | –
7 | COc1ccc2c(O[C@@H]3C[C@H]4C(=O)N[C@]5(C(=O)NS(=O)(=O)C6CC6)C[C@H]5C=CCCCCN(C)C(=O)[C@@H]4C3)cc(-c3ccccc3)nc2c1 | 0.41 | 9.1 | 2200 | > 5000 | > 5000

Other lines, results leading:

Row | Ki [1] [nM] | EC50 (Hepatitis C virus) [nM] | Ki (Cathepsin B) [nM] | Ki [2] [nM] | Ki [3] [nM] | Structure (SMILES)
8 | 31 | > 10000 | – | – | – | COc1ccc2c(O[C@@H]3C[C@H]4C(=O)N[C@]5(C(=O)O)C[C@H]5C=CCCCCN(NC(=O)OC(C)(C)C)C(=O)[C@@H]4C3)cc(-c3ccccc3)nc2c1
9 | 44 | 2200 | – | – | – | COc1ccc2c(O[C@@H]3C[C@H]4C(=O)N[C@]5(C(=O)O)C[C@H]5C=CCCCCN(C)C(=O)[C@@H]4C3)cc(-c3ccccc3)nc2c1
10 | 6 | 7600 | – | – | – | COc1ccc2c(O[C@@H]3C[C@H]4C(=O)N[C@]5(C(=O)O)C[C@H]5C=CCCCCN(N)C(=O)[C@@H]4C3)cc(-c3ccccc3)nc2c1
11 | 0.07 | 530 | – | – | – | COc1ccc2c(O[C@@H]3C[C@H]4C(=O)N[C@]5(C(=O)NS(=O)(=O)C6CC6)C[C@H]5C=CCCCCN(NC(=O)OC(C)(C)C)C(=O)[C@@H]4C3)cc(-c3ccccc3)nc2c1
12 | > 10000 | > 10000 | – | – | – | COc1ccc2c(O[C@H]3CC4C(=O)N(N)CCCCCCC=C[C@@H]5C[C@@]5(C(=O)O)NC(=O)[C@@H]4C3)cc(-c3ccccc3)nc2c1 (stereo partly specified)
13 | 120 | > 10000 | – | – | – | COc1ccc2c(O[C@@H]3C[C@H]4C(=O)N[C@]5(C(=O)O)C[C@H]5/C=C\CCCCCN(N)C(=O)[C@@H]4C3)cc(-c3ccccc3)nc2c1
14 | > 10000 | > 10000 | – | – | – | COc1ccc2c(O[C@H]3CC4C(=O)N(NC(=O)OC(C)(C)C)CCCCCCC=C[C@@H]5C[C@@]5(C(=O)O)NC(=O)[C@@H]4C3)cc(-c3ccccc3)nc2c1 (stereo partly specified)
